In brackets after ≈: the same amount, converted by molar mass.
Tests used:
Type in all cases: functional
Streptococcus pneumoniae = assay: Antibacterial activity against Streptococcus pneumoniae ATCC 6305 after overnight incubation by broth microdilution method
Outline: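 Broth microdilution MIC in cation-adjusted Mueller–Hinton broth supplemented with 5% horse serum. The inoculum was overnight agar colonies suspended in sterile saline to 0.5 McFarland turbidity. The screen cut-off was […]. Testing conditions were pH 7.4.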

Moraxella catarrhalis = assay: Antibacterial activity against Moraxella catarrhalis ATCC 23246 after overnight incubation by broth microdilution method
Outline: (§1)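 MIC from a broth microdilution screen against ATCC reference strains, run in cation-adjusted Mueller–Hinton broth. Inocula were made from overnight agar cultures: colonies were suspended in sterile saline to a turbidity equal to a 0.5 McFarland standard. The screen's upper cut-off was […]. Testing conditions were pH 7.4.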

Staphylococcus aureus = assay: Antibacterial activity against Staphylococcus aureus ATCC 29213 after overnight incubation by broth microdilution method
Outline: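 MIC from a broth microdilution screen in cation-adjusted Mueller–Hinton broth against the ATCC reference strain. The inoculum was colonies from overnight agar culture suspended in sterile saline to a 0.5 McFarland turbidity. The top concentration tested was […]. Testing conditions were pH 7.4.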

Escherichia coli = assay: Antibacterial activity against Escherichia coli ATCC 25922 after overnight incubation by broth microdilution method; outline: as §1
Haemophilus influenzae = assay: Antibacterial activity against Haemophilus influenzae ATCC 49247 after overnight incubation by broth microdilution method
Outline: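 Broth microdilution MIC run in Haemophilus Test Medium (HTM). The inoculum was overnight agar colonies suspended in sterile saline to 0.5 McFarland turbidity. The upper cut-off was […]. Testing conditions were pH 7.4.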

Enterococcus faecalis = assay: Antibacterial activity against Enterococcus faecalis ATCC 29212 after overnight incubation by broth microdilution method; outline: as §1

MIC (Streptococcus pneumoniae)	MIC (Moraxella catarrhalis)	MIC (Staphylococcus aureus)	MIC (Escherichia coli)	MIC (Haemophilus influenzae)	MIC (Enterococcus faecalis)	Structure (SMILES)
64 µg/mL (≈ 121 µM)	32 µg/mL (≈ 60.6 µM)	64 µg/mL (≈ 121 µM)	> 128 µg/mL	> 128 µg/mL	32 µg/mL (≈ 60.6 µM)	CC1(C)SN(CC(=O)OCc2ccccc2)C(=O)[C@@H]1N1C(=O)[C@@H](N2C(=O)c3ccccc3C2=O)[C@@H]1Cl
–	64 µg/mL (≈ 147 µM)	–	–	–	–	CC1(C)S[C@@H]2[C@H](N3C(=O)c4ccccc4C3=O)C(=O)N2[C@H]1C(=O)NCc1ccccc1
8 µg/mL (≈ 13.2 µM)	64 µg/mL (≈ 106 µM)	32 µg/mL (≈ 53 µM)	> 128 µg/mL	> 128 µg/mL	16 µg/mL (≈ 26.5 µM)	CC1(C)SN([C@H](C(=O)OCc2ccccc2)c2ccccc2)C(=O)[C@@H]1N1C(=O)[C@@H](N2C(=O)c3ccccc3C2=O)[C@@H]1Cl
–	–	–	–	–	> 128 µg/mL	C[C@@H](C(=O)O)N1SC(C)(C)[C@@H](N2C(=O)[C@@H](N3C(=O)c4ccccc4C3=O)[C@@H]2Cl)C1=O
–	> 128 µg/mL	–	–	–	–	C[C@H](NC(=O)[C@@H]1N2C(=O)[C@@H](N3C(=O)c4ccccc4C3=O)[C@H]2SC1(C)C)C(=O)OCc1ccccc1
–	> 128 µg/mL	–	–	–	–	CC1(C)S[C@@H]2[C@H](N3C(=O)c4ccccc4C3=O)C(=O)N2[C@H]1C(=O)N[C@H](C(=O)OCc1ccccc1)c1ccccc1
–	–	–	–	–	> 128 µg/mL	CC1(C)SN(CC(=O)O)C(=O)[C@@H]1N1C(=O)[C@@H](N2C(=O)c3ccccc3C2=O)[C@@H]1Cl
–	> 128 µg/mL	–	–	–	–	CC1(C)SN([C@H](C(=O)O)c2ccccc2)C(=O)[C@@H]1N1C(=O)[C@@H](N2C(=O)c3ccccc3C2=O)[C@@H]1Cl
–	> 128 µg/mL	–	–	–	–	CC(C)NC(=O)[C@@H]1N2C(=O)[C@@H](N3C(=O)c4ccccc4C3=O)[C@H]2SC1(C)C
64 µg/mL (≈ 136 µM)	16 µg/mL (≈ 34 µM)	128 µg/mL (≈ 272 µM)	> 128 µg/mL	> 128 µg/mL	64 µg/mL (≈ 136 µM)	CC1(C)SN(Cc2ccccc2)C(=O)[C@@H]1N1C(=O)[C@@H](N2C(=O)c3ccccc3C2=O)[C@@H]1Cl
64 µg/mL (≈ 118 µM)	32 µg/mL (≈ 59 µM)	64 µg/mL (≈ 118 µM)	> 128 µg/mL	> 128 µg/mL	64 µg/mL (≈ 118 µM)	C[C@@H](C(=O)OCc1ccccc1)N1SC(C)(C)[C@@H](N2C(=O)[C@@H](N3C(=O)c4ccccc4C3=O)[C@@H]2Cl)C1=O
–	64 µg/mL (≈ 152 µM)	–	–	–	–	CC(C)N1SC(C)(C)[C@@H](N2C(=O)[C@@H](N3C(=O)c4ccccc4C3=O)[C@@H]2Cl)C1=O
–	64 µg/mL (≈ 130 µM)	–	–	–	–	CC1(C)S[C@@H]2[C@H](N3C(=O)c4ccccc4C3=O)C(=O)N2[C@H]1C(=O)NCC(=O)OCc1ccccc1

Structure (SMILES)	MIC (Streptococcus pneumoniae)	MIC (Moraxella catarrhalis)	MIC (Staphylococcus aureus)	MIC (Escherichia coli)	MIC (Haemophilus influenzae)	MIC (Enterococcus faecalis)
CC1(C)S[C@@H]2[C@H](NC(=O)[C@H](N)c3ccc(O)cc3)C(=O)N2[C@H]1C(=O)O [AMOXICILLIN]	4 µg/mL (≈ 10.9 µM)	0.5 µg/mL (≈ 1.37 µM)	1 µg/mL (≈ 2.74 µM)	0.5 µg/mL (≈ 1.37 µM)	0.015 µg/mL (≈ 0.041 µM)	4 µg/mL (≈ 10.9 µM)
